In ChEMBL document CHEMBL3603733, “Synthesis and biological evaluation of (3',5'-dichloro-2,6-dihydroxy-biphenyl-4-yl)-aryl/alkyl-methanone selective CB2 inverse agonist” (Bioorg Med Chem, 2015):
Activity calls are given as the source filed them. The calls are words filed in the database; no cut-off is given here.

Assays:
[1] = target: T1, Cannabinoid receptor 1 (Homo sapiens, UniProt P21554); test: Inverse agonist activity at CB1 receptor (unknown origin) expressed in HEK cells assessed as increase in cAMP production at 5 x 10^-6 to 5 x 10^-10 M measured at 50 mins by ACTOne dye-based fluorescence assay in presence of forskolin and Ro 20-1724 relative to control; assay type: functional, cell-based; settings: HEK293
Procedure, shortened: (§1)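 HEK-CNG+CB1 or HEK-CNG+CB2 cells, plus parental HEK-CNG, were plated at 50,000 cells/well in DMEM with 10% FBS the day before. Membrane potential dye was loaded for 1 h in the dark at room temperature. Ligands were added at 5x10⁻⁶ to 5x10⁻¹⁰ final, with 25 µM Ro 20-1724 and 800 nM forskolin, in DPBS with 2.5% DMSO. Fluorescence (Ex 540, Em 590 nm) was read at 50 min. At least six biological replicates were run, with non-linear fitting.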

[2] = species: Homo sapiens; test: Selectivity ratio of Ki for CB1 receptor (unknown origin) to Ki for CB2 receptor (unknown origin)
[3] = target: T2, Cannabinoid receptor 2 (Homo sapiens, UniProt P34972); test: Displacement of [3H]-CP55940 from CB2 receptor (unknown origin) expressed in HEK-CNG cell membranes after 90 mins by liquid scintillation counting analysis
[4] = target: T2, Cannabinoid receptor 2; test: Inverse agonist activity at CB2 receptor (unknown origin) expressed in HEK cells assessed as increase in cAMP production measured at 50 mins by ACTOne dye-based fluorescence assay in presence of forskolin and Ro 20-1724; assay type: functional, cell-based, HEK293
Procedure, shortened: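 HEK-CNG+CB1 or HEK-CNG+CB2 cells, plus parental HEK-CNG, were plated at 50,000 cells/well in DMEM with 10% FBS the day before. Membrane potential dye was loaded for 1 h in the dark at room temperature. At least six biological replicates were run, with non-linear fitting.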

[5] = target: T2, Cannabinoid receptor 2; test: Inverse agonist activity at CB2 receptor (unknown origin) expressed in HEK cells assessed as increase in cAMP production at 5 x 10^-6 to 5 x 10^-10 M measured at 50 mins by ACTOne dye-based fluorescence assay in presence of forskolin and Ro 20-1724 relative to control; assay type: functional, cell-based; settings: HEK293; procedure, shortened: as §1
[6] = target: T1, Cannabinoid receptor 1; test: Displacement of [3H]-CP55940 from CB1 receptor (unknown origin) expressed in HEK-CNG cell membranes after 90 mins by liquid scintillation counting analysis
[7] = target: T1, Cannabinoid receptor 1; test: Inverse agonist activity at CB1 receptor (unknown origin) expressed in HEK cells assessed as increase in cAMP production measured at 50 mins by ACTOne dye-based fluorescence assay in presence of forskolin and Ro 20-1724; assay type: functional, cell-based, HEK293; procedure, shortened: as §1
[8] = target: T2, Cannabinoid receptor 2; test: Non-competitive antagonist activity at CB2 receptor (unknown origin) expressed in HEK cells incubated in dark condition for 30 mins prior to CP55940 addition measured at 50 mins by Schild plot analysis; assay type: cell-based; settings: HEK293
Procedure, shortened: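 HEK-CNG+CB2 cells were loaded with membrane potential dye. After 30 min, antagonist in DPBS with 2.5% DMSO was added and incubated 30 more min in the dark at room temperature. CP 55,940 was then added with 25 µM Ro 20-1724 and 800 nM forskolin (final). Fluorescence was read at 50 min.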

T2 sequence (P34972 whole entry): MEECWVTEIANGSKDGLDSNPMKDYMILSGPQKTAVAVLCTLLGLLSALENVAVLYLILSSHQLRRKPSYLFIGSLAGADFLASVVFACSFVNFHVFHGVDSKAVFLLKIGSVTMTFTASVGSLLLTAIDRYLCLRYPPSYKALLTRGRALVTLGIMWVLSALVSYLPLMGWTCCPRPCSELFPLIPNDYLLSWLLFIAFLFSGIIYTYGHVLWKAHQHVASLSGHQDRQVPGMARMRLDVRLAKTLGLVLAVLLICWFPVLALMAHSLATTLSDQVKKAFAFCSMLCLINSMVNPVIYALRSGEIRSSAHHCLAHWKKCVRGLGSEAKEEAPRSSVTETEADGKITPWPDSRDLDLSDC
T1 sequence (P21554 whole entry): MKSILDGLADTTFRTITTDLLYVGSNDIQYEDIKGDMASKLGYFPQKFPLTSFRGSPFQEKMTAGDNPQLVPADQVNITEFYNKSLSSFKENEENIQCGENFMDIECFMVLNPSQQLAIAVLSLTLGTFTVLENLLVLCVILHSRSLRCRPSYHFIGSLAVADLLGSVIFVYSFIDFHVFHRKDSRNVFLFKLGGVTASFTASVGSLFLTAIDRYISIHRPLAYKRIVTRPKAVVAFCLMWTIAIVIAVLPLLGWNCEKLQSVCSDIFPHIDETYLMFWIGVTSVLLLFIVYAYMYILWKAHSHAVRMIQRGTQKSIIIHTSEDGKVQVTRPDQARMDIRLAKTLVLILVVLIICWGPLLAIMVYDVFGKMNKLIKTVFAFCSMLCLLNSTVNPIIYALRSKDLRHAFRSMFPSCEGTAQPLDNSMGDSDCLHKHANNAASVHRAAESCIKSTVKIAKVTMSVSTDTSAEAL

In the case of CCc1cccc(C(=O)c2cc(O)c(-c3cc(Cl)cc(Cl)c3)c(O)c2)c1, the Efficacy [1] is reported as “inactive”, the Ratio Ki [2] is reported as greater than 5.82 and the Ki [3] is reported as 1.72 µM. The EC50 ([4]; read-out: EC50) was greater than 5 µM, the Efficacy [5] was 184% and the Ki [6] was greater than 10 µM. For the same compound, the EC50 ([7]; hek293) was “Not Active”.
In the case of O=C(c1cc(O)c(-c2cc(Cl)cc(Cl)c2)c(O)c1)C1CCCCC1, the Efficacy [1] is reported as “inactive”, the Ratio Ki [2] is reported as 0.19 and the Ki [3] is reported as 1.59 µM. The EC50 ([4]; read-out: EC50) was 2.54 µM, the Efficacy [5] was “inactive” and the Ki [6] was 0.299 µM. For the same compound, the EC50 ([7]; read-out: EC50) was greater than 5 µM.
For O=C(c1cccc(C(F)(F)F)c1)c1cc(O)c(-c2cc(Cl)cc(Cl)c2)c(O)c1, the Ki [3] was greater than 10 µM, the EC50 ([4]; hek293) was “Not Active” and the Ki [6] was 4.13 µM. For the same compound, the EC50 ([7]; hek293) was “Not Active”.
CCCCc1ccc(C(=O)c2cc(OC)c(-c3cc(Cl)cc(Cl)c3)c(OC)c2)cc1 was tested, and the Efficacy [1] was “inactive”, the Ki [3] was greater than 10 µM and the EC50 ([4]; hek293) was “Not Active”. For the same compound, the Efficacy [5] was “inactive”, the Ki [6] was greater than 10 µM and the EC50 ([7]; hek293) was “Not Active”.
Compound COc1cc(C(=O)c2ccc(C)cc2)cc(O)c1-c1cc(Cl)cc(Cl)c1 has a Ki [3] greater than 10 µM, an EC50 ([4]; read-out: EC50) greater than 5 µM and an Efficacy [5] of 129%. The Ki [6] was greater than 10 µM and the EC50 ([7]; hek293) was “Not Active”.
O=C(c1ccc(O)cc1)c1cc(O)c(-c2cc(Cl)cc(Cl)c2)c(O)c1 was tested, and the Efficacy [1] was “inactive”, the Ki [3] was greater than 10 µM and the EC50 ([4]; read-out: EC50) was greater than 5 µM. The Efficacy [5] was 75.6%, the Ki [6] was greater than 10 µM and the EC50 ([7]; hek293) was “Not Active”.
In the case of COc1cc(C(=O)c2ccc(Cl)cc2)cc(OC)c1-c1cc(Cl)cc(Cl)c1, the Ki [3] is reported as greater than 10 µM, the EC50 ([4]; hek293) is reported as “Not Active” and the Ki [6] is reported as greater than 10 µM. For the same compound, the EC50 ([7]; hek293) was “Not Active”.
COc1cc(C(=O)c2ccc(Cl)cc2)cc(O)c1-c1cc(Cl)cc(Cl)c1 showed an Efficacy [1] of 71.3%, a Ki [3] greater than 10 µM and an EC50 ([4]; read-out: EC50) greater than 5 µM. For the same compound, the Efficacy [5] was 97.5%, the Ki [6] was greater than 10 µM and the EC50 ([7]; read-out: EC50) was 2.88 µM.
With Cc1cccc(C(=O)c2cc(O)c(-c3cc(Cl)cc(Cl)c3)c(O)c2)c1 the Ki [3] was 2.62 µM, the EC50 ([4]; hek293) was “Not Active” and the Ki [6] was greater than 10 µM. For the same compound, the EC50 ([7]; hek293) was “Not Active”.
In the case of O=C(c1ccccc1)c1cc(O)c(-c2cc(Cl)cc(Cl)c2)c(O)c1, the Efficacy [1] is reported as “inactive”, the inhibition [8] is reported as “Active” and the Ratio Ki [2] is reported as 39.4. For the same compound, the Efficacy [5] was 54.8% and the EC50 ([7]; hek293) was “Not Active”.
In the case of CC(C)(C)c1ccc(C(=O)c2cc(O)c(-c3cc(Cl)cc(Cl)c3)c(O)c2)cc1, the Ki [3] is reported as 3.17 µM, the EC50 ([4]; read-out: EC50) is reported as 3.97 µM and the Efficacy [5] is reported as 275%. The Ki [6] was 2.53 µM and the EC50 ([7]; hek293) was “Not Active”.
Work on CC(C)c1ccc(C(=O)c2cc(O)c(-c3cc(Cl)cc(Cl)c3)c(O)c2)cc1 yielded a Ki [3] of 0.161 µM, an EC50 ([4]; read-out: EC50) of 0.182 µM and an Efficacy [5] of 56%. For the same compound, the Ki [6] was 3.33 µM and the EC50 ([7]; hek293) was “Not Active”.
For O=C(c1ccc(C(F)(F)F)cc1)c1cc(O)c(-c2cc(Cl)cc(Cl)c2)c(O)c1, the Efficacy [1] was 37%, the Ki [3] was greater than 10 µM and the EC50 ([4]; read-out: EC50) was greater than 5 µM. The Efficacy [5] was 49.7%, the Ki [6] was greater than 10 µM and the EC50 ([7]; read-out: EC50) was greater than 5 µM.
For O=C(c1ccc(Cl)cc1)c1cc(O)c(-c2cc(Cl)cc(Cl)c2)c(O)c1, the Efficacy [1] was 169%, the Ratio Ki [2] was 38.5 and the Ki [3] was 0.121 µM. The EC50 ([4]; read-out: EC50) was 0.0897 µM, the Efficacy [5] was 119% and the Ki [6] was 4.65 µM. For the same compound, the EC50 ([7]; read-out: EC50) was 3.28 µM.
With CCc1ccc(C(=O)c2cc(O)c(-c3cc(Cl)cc(Cl)c3)c(O)c2)cc1 the inhibition [8] was “Active”, the Ki [3] was 0.0376 µM and the EC50 ([4]; read-out: EC50) was 0.0295 µM. For the same compound, the Efficacy [5] was 52.2%, the Ki [6] was 1.14 µM and the EC50 ([7]; hek293) was “Not Active”.
CCCCc1ccc(C(=O)c2cc(O)c(-c3cc(Cl)cc(Cl)c3)c(O)c2)cc1 was tested, and the Efficacy [1] was “inactive”, the inhibition [8] was “Active” and the Ratio Ki [2] was greater than 21.5. It also gave a Ki [3] of 0.464 µM, an EC50 ([4]; read-out: EC50) of 0.254 µM and an Efficacy [5] of 176%. The Ki [6] was greater than 10 µM and the EC50 ([7]; hek293) was “Not Active”.
CCCc1ccc(C(=O)c2cc(O)c(-c3cc(Cl)cc(Cl)c3)c(O)c2)cc1 gave a Ki [3] of 0.0599 µM, an EC50 ([4]; read-out: EC50) of 0.0288 µM and an Efficacy [5] of 50%. For the same compound, the Ki [6] was greater than 10 µM and the EC50 ([7]; hek293) was “Not Active”.
In the case of Cc1ccc(C(=O)c2cc(O)c(-c3cc(Cl)cc(Cl)c3)c(O)c2)cc1, the Efficacy [1] is reported as “inactive”, the Ratio Ki [2] is reported as 36.6 and the Ki [3] is reported as 0.258 µM. For the same compound, the EC50 ([4]; read-out: EC50) was 0.118 µM, the Efficacy [5] was 230% and the Ki [6] was 9.43 µM. The EC50 ([7]; hek293) was “Not Active”.
Cc1ccc(Cn2nc(C(=O)NC3C4(C)CCC(C4)C3(C)C)cc2-c2ccc(Cl)c(C)c2)cc1 (configuration not stated) [SR-144528] was tested, and the Efficacy [1] was “inactive”, the Efficacy [5] was 80.8% and the EC50 ([7]; hek293) was “Not Active”.
In the case of CCCCc1ccc(C(=O)c2cc(O)c(-c3cc(Cl)cc(Cl)c3)c(OC)c2)cc1, the Ki [3] is reported as greater than 10 µM, the EC50 ([4]; read-out: EC50) is reported as greater than 5 µM and the Efficacy [5] is reported as 108%. For the same compound, the Ki [6] was greater than 10 µM and the EC50 ([7]; hek293) was “Not Active”.
With CCCCCCC(=O)c1cc(O)c(-c2cc(Cl)cc(Cl)c2)c(O)c1 the Ki [3] was greater than 10 µM, the EC50 ([4]; hek293) was “Not Active” and the Ki [6] was greater than 10 µM. For the same compound, the EC50 ([7]; hek293) was “Not Active”.
In the case of COc1cc(C(=O)c2ccc(C)cc2)cc(OC)c1-c1cc(Cl)cc(Cl)c1, the Efficacy [1] is reported as “inactive”, the Ki [3] is reported as greater than 10 µM and the EC50 ([4]; hek293) is reported as “Not Active”. For the same compound, the Efficacy [5] was “inactive”, the Ki [6] was greater than 10 µM and the EC50 ([7]; hek293) was “Not Active”.
With Cc1cc(C)cc(C(=O)c2cc(O)c(-c3cc(Cl)cc(Cl)c3)c(O)c2)c1 the Efficacy [1] was “inactive”, the Ki [3] was greater than 10 µM and the EC50 ([4]; hek293) was “Not Active”. For the same compound, the Efficacy [5] was “inactive”, the Ki [6] was greater than 10 µM and the EC50 ([7]; hek293) was “Not Active”.
